ChEMBL document CHEMBL1150611, “Gaboroquinones A and B and 4'-O-demethylknipholone-4'-O-beta-D-glucopyranoside, phenylanthraquinones from the roots of Bulbine frutescens” (J Nat Prod, 2002)
≈ marks a conversion by molar mass, not a printed value.

Tests used:
Plasmodium falciparum [1] = assay: Antiplasmodial activity against chloroquine and pyrimethamine-resistant Plasmodium falciparum K1 infected human erythrocytes after 48 hrs by [3H]hypoxanthine uptake; type: functional, organism-based
Method in brief: (§1)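 Top test concentration was 5.0 µg mL-1.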

Plasmodium falciparum [2] = assay: Antiplasmodial activity against multi drug-sensitive Plasmodium falciparum NF54 infected human erythrocytes after 48 hrs by [3H]hypoxanthine uptake; type: functional, organism-based; method in brief: as §1
Trypanosoma cruzi = assay: Trypanocidal activity against trypomastigotes of Trypanosoma cruzi Tulahuen C2C4 infected in rat L6 cells after 4 days; type: functional, organism-based; details: L6, 96 h
[3] = system: Trypanosoma brucei rhodesiense; assay: Trypanocidal activity against Trypanosoma brucei rhodesiense STIB 900 after 72 hrs; type: functional, organism-based
L6 = assay: Cytotoxicity against rat L6 cells after 4 days; type: cell-based; details: L6, 96 h
Method in brief: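 Mammalian-cell cytotoxicity was tested up to a highest concentration of 90 µg mL-1.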

## COc1cc(O)c(-c2c(CO)cc(O)c3c2C(=O)c2cccc(O)c2C3=O)c(O)c1C(C)=O [GABOROQUINONE B]
Plasmodium falciparum [1]
  IC50: > 5 µg/mL
Plasmodium falciparum [2]
  IC50: > 5 µg/mL
Trypanosoma cruzi
  IC50: > 90 µg/mL
[3]
  IC50: 45.5 µg/mL (≈ 101 µM)
L6
  MIC: > 90 µg/mL

## CC(=O)c1c(O[C@@H]2O[C@H](CO)[C@@H](O)[C@H](O)[C@H]2O)cc(O)c(-c2c(C)cc(O)c3c2C(=O)c2cccc(O)c2C3=O)c1O [BULBINELONESIDE D]
Plasmodium falciparum [1]
  IC50: 0.41 µg/mL (≈ 0.704 µM)
Plasmodium falciparum [2]
  IC50: 0.43 µg/mL (≈ 0.738 µM)
Trypanosoma cruzi
  IC50: 6.8 µg/mL (≈ 11.7 µM)
[3]
  IC50: 0.7 µg/mL (≈ 1.2 µM)
L6
  MIC: 90 µg/mL (≈ 155 µM)

## COc1cc(O)c(-c2c(C)cc(O)c3c2C(=O)c2cccc(O)c2C3=O)c(O)c1C(C)=O [KNIPHOLONE]
Plasmodium falciparum [1]
  IC50: 0.67 µg/mL (≈ 1.54 µM)
Plasmodium falciparum [2]
  IC50: 0.91 µg/mL (≈ 2.09 µM)
Trypanosoma cruzi
  IC50: 7.6 µg/mL (≈ 17.5 µM)
[3]
  IC50: 9.3 µg/mL (≈ 21.4 µM)
L6
  MIC: 33 µg/mL (≈ 76 µM)

## COc1c(C(C)=O)c(O)cc(O)c1-c1c(CO)cc(O)c2c1C(=O)c1cccc(O)c1C2=O [GABOROQUINONE A]
Plasmodium falciparum [1]
  IC50: 4.8 µg/mL (≈ 10.7 µM)
Plasmodium falciparum [2]
  IC50: 4.2 µg/mL (≈ 9.33 µM)
Trypanosoma cruzi
  IC50: 33.1 µg/mL (≈ 73.5 µM)
[3]
  IC50: 5.1 µg/mL (≈ 11.3 µM)
L6
  MIC: > 90 µg/mL
